Active and inactive are the calls of the source. The calls are words filed in the database; no cut-off is given here.
Experiments:
HCT-8 = assay: Cytotoxicity against human HCT8 cells at 10 uM after 96 hrs by MTT assay; format: functional, cell-based
A549 = assay: Cytotoxicity against human A549 cells at 10 uM after 96 hrs by MTT assay; format: functional, cell-based
Liver microsomes = assay: Antioxidant activity against Fe2+-cystine induced lipid peroxidation in rat liver microsomes at 10 uM; format: functional; conditions: Microsome
Bel-7402 = assay: Cytotoxicity against human Bel7402 cells at 10 uM after 96 hrs by MTT assay; format: functional, cell-based
[1] = Antiinflammatory activity in rat polymorphonuclear leukocytes assessed as inhibition of platelet-activating factor-induced glucuronidase release at 10 uM preincubated for 15 mins before challenge by spectrophotometry; format: functional
PC-12 = assay: Neuroprotective activity against glutamate-induced neurotoxicity in rat PC12 cells at 10 uM preincubated for 24 hrs prior challenge measured after 24 hrs by MTT assay; format: functional, cell-based
BGC-823 = assay: Cytotoxicity against human BGC823 cells at 10 uM after 96 hrs by MTT assay; format: functional, cell-based
[2] = biological target: Signal transducer and activator of transcription 3 (Homo sapiens) (UniProt P40763); assay: Inhibition of STAT-3 activity in HELF cells at 10 uM; format: cell-based
Outline: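 HELF cells grown in DMEM with 10% FCS under humidified 5% CO2, transfected with pSTAT-3-TA-luc firefly luciferase reporter plasmid by lipofectamine 2000. After 24 h, treated in 5% FBS with compound or DMSO for 24 h. Luciferase activity read in cell lysates by luminometer; activity expressed relative to DMSO-treated transfected cells set at 100%.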

[3] = biological target: T1, Tyrosine-protein phosphatase non-receptor type 1 (Homo sapiens) (UniProt P18031); assay: Inhibition of GST-tagged human PTP1B PTPase activity using p-NPP as substrate at 10 uM after 10 mins by spectrophotometry
T1 sequence (whole entry): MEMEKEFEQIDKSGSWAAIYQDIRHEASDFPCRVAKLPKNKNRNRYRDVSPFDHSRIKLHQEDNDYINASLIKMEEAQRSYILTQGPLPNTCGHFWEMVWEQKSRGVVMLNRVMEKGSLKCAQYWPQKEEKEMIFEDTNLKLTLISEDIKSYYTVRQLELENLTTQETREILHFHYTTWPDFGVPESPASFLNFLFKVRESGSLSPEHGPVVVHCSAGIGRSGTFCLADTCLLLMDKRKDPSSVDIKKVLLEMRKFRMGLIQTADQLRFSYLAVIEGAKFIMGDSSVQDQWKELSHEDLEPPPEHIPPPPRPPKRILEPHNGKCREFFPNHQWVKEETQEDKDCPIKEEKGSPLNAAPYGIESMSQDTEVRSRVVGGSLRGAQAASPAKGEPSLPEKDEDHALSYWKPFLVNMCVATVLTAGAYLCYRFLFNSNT

KETR3 = assay: Cytotoxicity against human Ketr3 cells at 10 uM after 96 hrs by MTT assay; format: functional, cell-based
MCF7 = assay: Cytotoxicity against human MCF7 cells at 10 uM after 96 hrs by MTT assay; format: functional, cell-based
[4] = test system: Human immunodeficiency virus 1; assay: Antiviral activity against HIV1 infected in 293T cells at 10 uM pretreated for 15 mins prior infection measured after 48 hrs by luciferase reporter gene assay; format: functional, organism-based

Chain of Signal transducer and activator of transcription 3 (Homo sapiens) (P40763 whole entry): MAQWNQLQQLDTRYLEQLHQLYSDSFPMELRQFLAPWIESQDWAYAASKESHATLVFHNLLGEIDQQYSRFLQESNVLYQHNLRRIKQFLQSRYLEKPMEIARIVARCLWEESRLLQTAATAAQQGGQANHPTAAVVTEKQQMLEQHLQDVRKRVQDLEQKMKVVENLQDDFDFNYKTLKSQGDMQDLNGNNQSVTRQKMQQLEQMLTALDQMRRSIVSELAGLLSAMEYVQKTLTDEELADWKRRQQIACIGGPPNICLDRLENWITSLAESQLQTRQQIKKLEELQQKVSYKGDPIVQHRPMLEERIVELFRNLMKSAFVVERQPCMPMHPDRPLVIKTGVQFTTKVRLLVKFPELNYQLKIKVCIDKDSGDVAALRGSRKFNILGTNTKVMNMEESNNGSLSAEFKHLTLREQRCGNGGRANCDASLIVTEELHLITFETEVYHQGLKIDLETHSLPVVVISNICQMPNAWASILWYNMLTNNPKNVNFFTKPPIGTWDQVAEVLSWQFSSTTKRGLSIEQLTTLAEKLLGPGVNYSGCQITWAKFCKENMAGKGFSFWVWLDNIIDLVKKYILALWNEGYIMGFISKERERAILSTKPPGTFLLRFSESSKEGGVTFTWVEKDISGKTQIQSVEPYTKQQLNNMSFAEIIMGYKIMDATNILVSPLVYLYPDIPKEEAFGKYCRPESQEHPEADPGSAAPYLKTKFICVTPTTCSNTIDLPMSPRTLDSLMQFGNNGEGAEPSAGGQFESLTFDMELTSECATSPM

In the case of `C=C[C@H]1[C@H](O[C@@H]2O[C@H](CO)[C@@H](O)[C@H](O)[C@H]2O)OC=C(C(=O)O)[C@H]1C[C@H]1OC(=O)C(O)=C1c1ccccc1` [LONIPHENYRUVIRIDOSIDE D], the Activity (HCT-8) is reported as “inactive”, the Activity (A549) is reported as “inactive” and the Activity (Liver microsomes) is reported as “inactive”. The Activity (Bel-7402) was “inactive”, the inhibition at 10 µM [1] was less than 30% and the Activity (PC-12) was “inactive”. The Activity (BGC-823) was “inactive”, the inhibition [2] was 48.8% and the inhibition [3] was “inactive”. For the same molecule, the Activity (KETR3) was “inactive”, the Activity (MCF7) was “inactive” and the Activity [4] was “inactive”.

— ChEMBL document CHEMBL1926618, “Homosecoiridoids from the flower buds of Lonicera japonica” (2011)
